The values that follow come from ChEMBL document CHEMBL4715793 (J Med Chem, 2016).

A short description of series [1]: Antiviral activity against HCV subtype 2a J6/JFH/JC1 infected in human Huh7.5 cells assessed as reduction in viral RNA levels measured after 72 hrs by qRT-PCR analysis. The settings on record: Hepatitis C virus, J6/JFH/JC1, Huh7.5, 72 h.
Series [2] can be described thus: Selectivity index, ratio of CC50 for cytotoxicity against human Huh7.5 cells assessed as reduction in cell viability incubated for 72 hrs by MTT assay to EC50 for antiviral activity against HCV genotype 2a J6/JFH/JC1 infected in human Huh7.5 cells assessed as reduction in viral RNA levels measured after 72 hrs by qRT-PCR analysis. The class given is toxicity, cell-based. The settings on record: read-out: Ratio CC50/EC50. Background: Tetrazolium assays rely on reduction of a dye to a coloured formazan, in cell work by metabolically active cells.

Series [3] is described as follows: Cytotoxicity against human Huh7.5 cells assessed as reduction in cell viability incubated for 72 hrs by MTT assay. The class given is cell-based. The method, boiled down:
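Huh7.5 cells seeded at 3 × 10^4/cm2, grown 24 h, then exposed to compound for 72 h. Viability read by MTT assay. CC50 by Reed & Muench method, mean ± SD from three independent experiments.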

Series [4] relates to Hepatitis C virus. Briefly: Antiviral activity against HCV J6/JFH/JC1 harboring A156T mutant infected in human Huh7.5 cells assessed as inhibition of viral replication measured after 72 hrs by qRT-PCR analysis. The class given is functional, organism-based, Hepacivirus hominis. To be noted: J6/JFH/JC1, Huh7.5, 72 h.
Series [5] concerns Hepatitis C virus. Briefly: Antiviral activity against HCV subgenomic replicon harboring I377-3'del.S infected in human GS4.3 cells assessed as inhibition of viral replication at 6.25 to 25 uM after 72 hrs by qRT-PCR analysis. To be noted: Hepacivirus hominis, dose 6.25-25 µM. The class given is functional, organism-based. The method, boiled down: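 GS4.3 cells (Huh7 carrying HCV subgenomic replicon I377-3′del.S) seeded at 3 × 10^4/cm2, after 24 h treated with compound or solvent control. After 72 h intracellular RNA extracted and replicon RNA measured by qRT-PCR. Cytotoxicity checked by MTT at 72 h.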
In general terms: In antiviral work, replicon cells carry a viral genome segment that copies itself.

Series [6] has as its system Hepatitis C virus. Briefly: Antiviral activity against wild-type HCV J6/JFH/JC1 infected in human Huh7.5 cells assessed as inhibition of viral replication measured after 72 hrs by qRT-PCR analysis. The class given is functional, organism-based, Hepacivirus hominis. To be noted: J6/JFH/JC1, Huh7.5, 72 h. The gist of the method: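 Huh7.5 cells seeded at 3 × 10^4/cm2 and incubated 24 h. Infected with wild-type HCVcc stock (45 IU/cell) with compound or solvent control added at the same time. After 72 h, intracellular RNA measured by one-step qRT-PCR and core protein by Western blot. EC50 by Reed & Muench method, mean ± SD from three independent experiments.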
In general terms: In qPCR the cycle at which signal appears reflects the starting amount.

Series [7] has as its target T1, Chondroitin sulfate N-acetylgalactosaminyltransferase 1 (Homo sapiens) (UniProt Q8TDX6).
T1 sequence (whole entry): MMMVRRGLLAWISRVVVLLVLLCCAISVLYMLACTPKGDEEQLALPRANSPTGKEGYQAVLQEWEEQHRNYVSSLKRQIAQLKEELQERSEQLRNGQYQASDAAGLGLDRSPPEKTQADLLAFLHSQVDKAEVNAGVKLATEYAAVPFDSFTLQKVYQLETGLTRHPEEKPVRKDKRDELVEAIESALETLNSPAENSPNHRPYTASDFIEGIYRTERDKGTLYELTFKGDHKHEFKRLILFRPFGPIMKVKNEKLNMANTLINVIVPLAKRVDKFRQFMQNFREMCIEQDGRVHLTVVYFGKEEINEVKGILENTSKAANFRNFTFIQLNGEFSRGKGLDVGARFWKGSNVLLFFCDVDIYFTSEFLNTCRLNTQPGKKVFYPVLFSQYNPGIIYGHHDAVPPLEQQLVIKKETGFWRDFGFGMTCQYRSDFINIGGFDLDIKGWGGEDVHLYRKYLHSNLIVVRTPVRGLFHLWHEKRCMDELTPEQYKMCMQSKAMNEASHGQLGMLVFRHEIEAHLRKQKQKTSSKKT
The experiment in a line: Destabilization of CSGalNacT-1 in human Huh7.5 cells assessed as down regulation of CSGalNacT-1 protein levels measured after 72 hrs by Western blot analysis. The class given is cell-based. To be noted: dose 0.2-25 µM.

Series [8] can be described thus: Inhibition of NS5A in HCV genotype 1b infected in HuH7.5Lcu-Neo cells assessed as reduction in viral replication by luciferase reporter gene assay. The class given is cell-based, Hepatitis C virus subtype 1b. The settings on record: Hepatitis C virus.
The subject of series [9] is Hepatitis C virus. Briefly: Antiviral activity against HCV J6/JFH/JC1 harboring S282T mutant infected in human Huh7.5 cells assessed as inhibition of viral replication measured after 72 hrs by qRT-PCR analysis. The class given is functional, organism-based, Hepacivirus hominis. To be noted: J6/JFH/JC1, Huh7.5, 72 h.
Series [10] can be described thus: Resistance ratio of EC50 for antiviral activity against HCV J6/JFH/JC1 harboring D168V mutant infected in human Huh7.5 cells to EC50 for antiviral activity against wild-type HCV J6/JFH/JC1 infected in human Huh7.5 cells. The class given is functional.
Series [11] relates to Hepatitis C virus. The experiment in a line: Antiviral activity against HCV J6/JFH/JC1 harboring D168V mutant infected in human Huh7.5 cells assessed as inhibition of viral replication measured after 72 hrs by qRT-PCR analysis. The class given is functional, organism-based, Hepacivirus hominis. The settings on record: J6/JFH/JC1, Huh7.5, 72 h.

Active and inactive are the calls of the source. The calls are words filed in the database; no cut-off is given here.

What is called EC50 is the concentration that produces a half-maximal response. Broadly, the CC50 is the concentration giving 50% cytotoxicity. In the case of `COC(=O)c1c(CCc2ccccc2)cc(OC)c(CC=C(C)C)c1O`, in series [1], the EC50 came to 16.1 µM. In [2], the selectivity ratio at 72 h is 8. Also, in series [3], the CC50 at 72 h turned out to be 122 µM.

With `COc1cc(/C=C/c2ccc(O)cc2)c(C(=O)O)c(O)c1CC=C(C)C`, the EC50 in series [1] is 0.33 µM. Further, the selectivity ratio at 72 h in series [2] amounted to 49. Moreover, the CC50 at 72 h in [3] turned out to be 16.1 µM.

For the compound `COc1cc(/C=C(\C)c2ccccc2)c(C(=O)O)c(O)c1CC=C(C)C`, the EC50 in series [1] stood at 1.7 µM. Further, the selectivity ratio at 72 h in [2] was determined as 45. Besides, the CC50 at 72 h in series [3] was 76.8 µM.

For the compound `COc1cc(/C=C/c2ccc(C)cc2)c(C(=O)O)c(O)c1CC=C(C)C`, the EC50 in [1] was 6.54 µM. The selectivity ratio at 72 h in series [2] was found to be 13. Also, in series [3], the CC50 at 72 h was 82.9 µM.

In the case of `CCC[C@H](NC(=O)[C@@H]1[C@H]2CCC[C@H]2CN1C(=O)[C@@H](NC(=O)[C@@H](NC(=O)c1cnccn1)C1CCCCC1)C(C)(C)C)C(=O)C(=O)NC1CC1`, the EC50 in series [1] turned out to be 0.008 µM; in series [4] it was 0.62 µM; in [6] it was 20 nM. Also, the selectivity ratio at 72 h in series [2] stood at 5700. Moreover, the result in [5] was Active. The CC50 at 72 h in series [3] was found to be 44.9 µM.

With `COC(=O)N[C@H](C(=O)N1CCC[C@H]1c1ncc(-c2ccc(-c3ccc(-c4cnc([C@@H]5CCCN5C(=O)[C@@H](NC(=O)OC)C(C)C)[nH]4)cc3)cc2)[nH]1)C(C)C`, the EC50 in series [6] was 0.0177 nM.

As to `COC(=O)c1c(O)cc(OC)cc1/C=C/c1ccccc1`, the Activity entry in series [7] was “Dose-dependent effect”.

Regarding `COc1cc(/C=C/c2cccs2)c(C(=O)O)c(O)c1CC=C(C)C`, in series [1], the EC50 was determined as 3.7 µM. Moreover, in [2], the selectivity ratio at 72 h worked out at 22. Besides, the CC50 at 72 h in [3] stood at 83 µM.

`COc1cc(/C=C/c2cccc(C)c2)c(C(=O)O)c(O)c1CC=C(C)C`: the EC50 in [1] was 1.95 µM. Moreover, the selectivity ratio at 72 h in [2] turned out to be 42. For the same compound, in series [3], the CC50 at 72 h was 82.5 µM.

Take `C/C=C/C[C@@H](C)[C@@H](O)[C@H]1C(=O)N[C@@H](CC)C(=O)N(C)[C@H](C)C(=O)N(CC)[C@@H](C(C)C)C(=O)N[C@@H](C(C)C)C(=O)N(C)[C@@H](CC(C)C)C(=O)N[C@@H](C)C(=O)N[C@H](C)C(=O)N(C)[C@@H](CC(C)C)C(=O)N(C)[C@@H](CC(C)C)C(=O)N(C)[C@@H](C(C)C)C(=O)N1C` [ALISPORIVIR]: the EC50 in series [8] amounted to 0.0158 µM.

Regarding `COc1cc(/C=C/c2ccc(F)cc2)c(C(=O)O)c(O)c1CC=C(C)C`, the EC50 in [1] came to 1.49 µM. The selectivity ratio at 72 h in series [2] is 46. Moreover, the CC50 at 72 h in [3] worked out at 69.2 µM.

`CC(C)OC(=O)[C@H](C)N[P@](=O)(OC[C@H]1O[C@@H](n2ccc(=O)[nH]c2=O)[C@](C)(F)[C@@H]1O)Oc1ccccc1` [SOFOSBUVIR]: in [9], the concentration giving a half-maximal response (EC50) was 0.29 µM.

For `CC/C=C/c1cc(OC)c(CC=C(C)C)c(O)c1C(=O)O`, in series [1], the EC50 is 1.02 µM. In addition, the selectivity ratio at 72 h in series [2] turned out to be 71. In addition, in series [3], the half-maximal cytotoxic concentration (CC50) at 72 h turned out to be 72.9 µM.

Turning to `COc1cc(/C=C/c2ccccc2)cc(O)c1CC=C(C)C`, the EC50 in series [1] was found to be 12 µM. Further, the selectivity ratio at 72 h in series [2] turned out to be 1.8. Besides, the CC50 at 72 h in series [3] stood at 21.4 µM.

As for `COc1cc(/C=C/C=C/c2ccccc2)c(C(=O)O)c(O)c1CC=C(C)C`, the EC50 in series [1] was 13.4 µM. In addition, the selectivity ratio at 72 h in series [2] stood at 7. For the same compound, the CC50 at 72 h in series [3] was 96.9 µM.

Consider `COc1ccc2c(O[C@@H]3C[C@H]4C(=O)N[C@]5(C(=O)NS(=O)(=O)C6CC6)C[C@H]5/C=C\CCCCN(C)C(=O)[C@@H]4C3)cc(-c3nc(C(C)C)cs3)nc2c1C`, for which the “Ratio EC50” value in series [10] is 23.3. Further, the EC50 in series [11] was 0.93 µM; in [6], 40 nM.

`CC/C=C/c1cc(OC)c(CC=C(C)C)c(O)c1C(=O)OC`: the EC50 in series [1] was found to be 24.8 µM. In addition, the selectivity ratio at 72 h in series [2] amounted to 4. In addition, the CC50 at 72 h in series [3] was determined as 89.3 µM.

Turning to `COC(=O)c1c(/C=C(\C)c2ccccc2)cc(OC)c(CC=C(C)C)c1O`, the EC50 in [1] was 2.89 µM. Also, the selectivity ratio at 72 h in [2] was 35. In addition, the CC50 at 72 h in [3] came out at 102 µM.

With `COC(=O)c1c(/C=C/c2ccccc2)cc(OC)c(CC=C(C)C)c1O`, the EC50 in series [1] worked out at 4.87 µM. Moreover, the selectivity ratio at 72 h in series [2] was above 41. Moreover, the CC50 at 72 h in series [3] is above 200 µM.

Regarding `COc1cc(CCc2ccccc2)c(C(=O)O)c(O)c1CC=C(C)C` [AMORFRUTIN A], the EC50 in [1] is 1.68 µM. In addition, the selectivity ratio at 72 h in [2] was determined as 35. Also, in [3], the CC50 at 72 h amounted to 59.4 µM.

Turning to `CCOC(=O)c1c(/C=C/c2ccccc2)cc(OC)c(CC=C(C)C)c1O`, in series [1], the concentration for a half-maximal effect (EC50) was 4.13 µM. In series [2], the selectivity ratio at 72 h was 47. In series [3], the CC50 at 72 h is 195 µM.

As to `COc1cc(/C=C/c2ccccc2C)c(C(=O)O)c(O)c1CC=C(C)C`, the EC50 in series [1] was 5.92 µM. Moreover, in [2], the selectivity ratio at 72 h is 9. The CC50 at 72 h in series [3] worked out at 55.3 µM.

Regarding `COc1cc(/C=C/c2ccccc2Cl)c(C(=O)O)c(O)c1CC=C(C)C`, the EC50 in series [1] worked out at 1.03 µM. The selectivity ratio at 72 h in series [2] stood at 39. In [3], the CC50 at 72 h came to 39.5 µM.
